For 21 compounds, IC50 results are on record in ChEMBL document CHEMBL4138218, “Potent aromatase inhibitors and molecular mechanism of inhibitory action” (Eur J Med Chem, 2018).

In one assay the target is T1, Aromatase (Homo sapiens, UniProt P11511).
T1 sequence (P11511 whole entry): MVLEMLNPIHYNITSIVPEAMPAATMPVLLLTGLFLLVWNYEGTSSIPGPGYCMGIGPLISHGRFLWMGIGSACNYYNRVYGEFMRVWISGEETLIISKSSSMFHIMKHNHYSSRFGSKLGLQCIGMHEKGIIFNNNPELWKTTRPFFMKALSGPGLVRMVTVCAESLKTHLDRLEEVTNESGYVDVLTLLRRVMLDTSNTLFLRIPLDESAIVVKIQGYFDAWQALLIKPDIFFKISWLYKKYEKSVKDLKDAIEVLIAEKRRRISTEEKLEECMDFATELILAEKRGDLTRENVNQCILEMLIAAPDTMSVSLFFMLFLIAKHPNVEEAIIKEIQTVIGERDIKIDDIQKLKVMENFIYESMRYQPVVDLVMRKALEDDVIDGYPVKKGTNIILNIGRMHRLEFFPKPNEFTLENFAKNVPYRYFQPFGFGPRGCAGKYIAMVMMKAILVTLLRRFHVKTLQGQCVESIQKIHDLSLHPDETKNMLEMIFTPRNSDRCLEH
Put plainly: Inhibition of human aromatase using androstenedione as substrate and NADPH preincubated for 24 hrs followed by substrate addition measured after 24 hrs by ELISA. The method, boiled down: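 Enzyme was a microsomal pellet from human placenta: tissue homogenized in TES buffer (20 mM TES, 1 mM EDTA, 0.15 M KCl, 0.1 mM PMSF, pH 7.4), spun at 10,000 g for 25 min then 100,000 g for 75 min at 4 °C, resuspended with 0.25 M sucrose, stored at −80 °C. Androstenedione substrate with NADPH; estrone quantified by ELISA against a standard curve. Triplicates, mean IC50.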
In general terms: In an ELISA, binding on a coated surface is turned into a signal by an enzyme label.

The next assay has as its system MCF7. Put plainly: Cytotoxicity against human MCF7 cells after 48 hrs by MTT assay. The settings on record: MCF7, 48 h. Type of assay: cell-based. An outline of the steps:
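MCF-7 cells in DMEM with 10% FBS and 1% penicillin-streptomycin at 37 °C, 5% CO2. Seeded at 4,000 cells/well and left overnight, then exposed to a range of concentrations for 48 h. Medium replaced with fresh medium containing MTT (5 mg/ml) for 4 h, formazan dissolved in DMSO, absorbance read at 490 nm. IC50 computed from the curves.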
(In general: Formazan colour is commonly taken as a measure of viable cells.)

The structures appear in SMILES notation.

As a reminder, the IC50 is the concentration that inhibits the measured activity by half. For the compound `COc1ccc(-c2[nH]c3cc(F)ccc3c2Cn2ccnc2)cc1`, the IC50 is 0.0361 µM on Aromatase and greater than 1000 µM with MCF7.
In the same order, the values of `COc1ccc(-c2[nH]c3cc(Cl)ccc3c2Cn2ccnc2)cc1` are 0.277 µM and greater than 1000 µM.
As to `COc1ccc2c(Cn3cncn3)c(-c3ccc(Cl)cc3)[nH]c2c1`, the IC50 stood at 7.77 µM against Aromatase and 612 µM in the assay on MCF7.
The like results for `Clc1ccc(-c2[nH]c3cc(Cl)ccc3c2Cn2ccnc2)cc1` were, in that order, 0.261 µM and greater than 1000 µM.
In the same order, the values of `Clc1ccc(-c2[nH]c3cc4c(cc3c2Cn2cncn2)OCO4)cc1` are 0.677 µM and 354 µM.
In the same order, the values of `Fc1ccc(-c2[nH]c3cc4c(cc3c2Cn2cncn2)OCO4)cc1` are 0.0583 µM and 334 µM.
Take `Fc1ccc(-c2[nH]c3cc(F)ccc3c2Cn2ccnc2)cc1`: the half-inhibitory concentration (IC50) was determined as 0.0512 µM against Aromatase and 83.2 µM in the assay with MCF7.
Regarding `Clc1ccc(-c2[nH]c3cc(Cl)ccc3c2Cn2cncn2)cc1`, the IC50 against Aromatase is 0.208 µM; in the assay on MCF7, 382 µM.
Turning to `COc1ccc2c(Cn3cncn3)c(-c3ccc(F)cc3)[nH]c2c1`, the figures for the IC50 against Aromatase and with MCF7 were 0.238 µM and 12.2 µM, respectively.
The like results for `Fc1ccc(-c2[nH]c3cc(F)ccc3c2Cn2cncn2)cc1` were, in that order, 0.0544 µM and greater than 1000 µM.
The like results for `COc1ccc(-c2[nH]c3cc(F)ccc3c2Cn2cncn2)cc1` were, in that order, 0.0141 µM and 325 µM.
Take `COc1ccc2c(Cn3ccnc3)c(-c3ccc(Cl)cc3)[nH]c2c1`: the values for the IC50 on Aromatase and with MCF7 were 1.06 µM and greater than 1000 µM, respectively.
For the compound `Fc1ccc(-c2[nH]c3cc(Cl)ccc3c2Cn2cncn2)cc1`, the values for the IC50 against Aromatase and in the assay with MCF7 were 0.0969 µM and 625 µM, respectively.
The like results for `Fc1ccc2c(Cn3ccnc3)c(-c3ccc(Cl)cc3)[nH]c2c1` were, in that order, 0.0829 µM and 45 µM.
Turning to `Clc1ccc(-c2[nH]c3cc4c(cc3c2Cn2ccnc2)OCO4)cc1`, the IC50 was 2.64 µM at Aromatase and greater than 1000 µM with MCF7.
Regarding `Fc1ccc(-c2[nH]c3cc(Cl)ccc3c2Cn2ccnc2)cc1`, the figures for the IC50 at Aromatase and in the assay with MCF7 were 0.0323 µM and 41.5 µM, respectively.
The like results for `COc1ccc(-c2[nH]c3cc(Cl)ccc3c2Cn2cncn2)cc1` were, in that order, 0.196 µM and 14.4 µM.
As to `N#Cc1ccc(C(c2ccc(C#N)cc2)n2cncn2)cc1` [LETROZOLE], the IC50 with MCF7 is 4.73 µM.
On to `Fc1ccc(-c2[nH]c3cc4c(cc3c2Cn2ccnc2)OCO4)cc1`, for which the half-inhibitory concentration (IC50) at Aromatase is 0.211 µM; with MCF7, greater than 1000 µM.
In the same order, the values of `COc1ccc2c(Cn3ccnc3)c(-c3ccc(F)cc3)[nH]c2c1` are 0.109 µM and greater than 1000 µM.
The like results for `Fc1ccc2c(Cn3cncn3)c(-c3ccc(Cl)cc3)[nH]c2c1` were, in that order, 0.217 µM and greater than 1000 µM.
